Data reported in ChEMBL document CHEMBL4382192, “Discovery of a potent dual ALK and EGFR T790M inhibitor” (Eur J Med Chem, 2017).

Columns and labels:
[1] = system: Epidermal growth factor receptor (Homo sapiens), P00533 [L861Q]; assay: Binding affinity to human partial length EGFR L861Q mutant (R669 to V1011 residues) expressed in bacterial expression system assessed as residual binding level at 1 uM by Kinomescan method relative to control
Outline: (§1)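 Kinome-wide selectivity panel run by the KINOMEscan method, with the test compound at a single concentration of 1 μM. Wild-type and mutant kinases were profiled in the same screen.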

[2] = target: Serine/threonine-protein kinase TNNI3K (Homo sapiens) (UniProt Q59H18); assay: Binding affinity to wild-type human full length TNNI3K (M1 to S835 residues) expressed in bacterial expression system assessed as residual binding level at 1 uM by Kinomescan method relative to control
[3] = target: Activin receptor type-1-like (Homo sapiens) (UniProt P37023); assay: Binding affinity to wild-type human ACVRL1 (L164 to Q503 residues) expressed in bacterial expression system assessed as residual binding level at 1 uM by Kinomescan method relative to control
[4] = target: Serine/threonine-protein kinase Nek4 (Homo sapiens) (UniProt P51957); assay: Binding affinity to wild-type human full length NEK4 (M1 to F841 residues) expressed in mammalian expression system assessed as residual binding level at 1 uM by Kinomescan method relative to control
Outline: (§2)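 Single-point kinome-wide KINOMEscan binding panel, test compound at 1 μM, run by the provider's standard protocol.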

[5] = target: Tyrosine-protein kinase FRK (Homo sapiens) (UniProt P42685); assay: Binding affinity to wild-type human partial length FRK (A215 to F503 residues) expressed in bacterial expression system assessed as residual binding level at 1 uM by Kinomescan method relative to control
[6] = target: Serine/threonine-protein kinase tousled-like 1 (Homo sapiens) (UniProt Q9UKI8); assay: Binding affinity to wild-type human partial length TLK1 (K447 to A754 residues) expressed in bacterial expression system assessed as residual binding level at 1 uM by Kinomescan method relative to control
[7] = target: Cyclin-dependent kinase 14 (Homo sapiens) (UniProt O94921); assay: Binding affinity to wild-type human full length PFTK1 (M1 to H451 residues) expressed in bacterial expression system assessed as residual binding level at 1 uM by Kinomescan method relative to control; outline: as §2
[8] = target: Phosphatidylinositol 4,5-bisphosphate 3-kinase catalytic subunit delta isoform (Homo sapiens) (UniProt O00329); assay: Binding affinity to wild-type human partial length PIK3CD (R108 to Q1044 residues) expressed in mammalian expression system assessed as residual binding level at 1 uM by Kinomescan method relative to control
[9] = target: Serine/threonine-protein kinase 4 (Homo sapiens) (UniProt Q13043); assay: Binding affinity to wild-type human full length MST1 (M1 to F487 residues) expressed in bacterial expression system assessed as residual binding level at 1 uM by Kinomescan method relative to control; outline: as §2
[10] = target: Aurora kinase A (Homo sapiens) (UniProt O14965); assay: Binding affinity to wild-type human partial length AURKA (E122 to K401 residues) expressed in mammalian expression system assessed as residual binding level at 1 uM by Kinomescan method relative to control
[11] = target: Ankyrin repeat and protein kinase domain-containing protein 1 (Homo sapiens) (UniProt Q8NFD2); assay: Binding affinity to wild-type human partial length ANKK1 (M1 to A305 residues) expressed in mammalian expression system assessed as residual binding level at 1 uM by Kinomescan method relative to control
[12] = target: Phosphatidylinositol 3-kinase C2 domain-containing subunit gamma (Homo sapiens) (UniProt O75747); assay: Binding affinity to wild-type human partial length PIK3C2G (M1 to I1446 residues) expressed in mammalian expression system assessed as residual binding level at 1 uM by Kinomescan method relative to control
[13] = target: Serine/threonine-protein kinase Nek7 (Homo sapiens) (UniProt Q8TDX7); assay: Binding affinity to wild-type human full length NEK7 (M1 to S302 residues) expressed in bacterial expression system assessed as residual binding level at 1 uM by Kinomescan method relative to control; outline: as §2
[14] = target: Focal adhesion kinase 1 (Homo sapiens) (UniProt Q05397); assay: Binding affinity to wild-type human partial length FAK (D402 to R696 residues) expressed in bacterial expression system assessed as residual binding level at 1 uM by Kinomescan method relative to control
[15] = target: Serine/threonine-protein kinase BRSK2 (Homo sapiens) (UniProt Q8IWQ3); assay: Binding affinity to wild-type human full length BRSK2 (M1 to L674 residues) expressed in bacterial expression system assessed as residual binding level at 1 uM by Kinomescan method relative to control
[16] = target: Fibroblast growth factor receptor 2 (Homo sapiens) (UniProt P21802); assay: Binding affinity to wild-type human partial length FGFR2 (D457 to E769 residues) expressed in bacterial expression system assessed as residual binding level at 1 uM by Kinomescan method relative to control
[17] = target: Ribosomal protein S6 kinase alpha-3 (Homo sapiens) (UniProt P51812); assay: Binding affinity to wild-type human partial length C-terminal RSK2 kinase domain 2 (V402 to S715 residues) expressed in mammalian expression system assessed as residual binding level at 1 uM by Kinomescan method relative to control
[18] = target: Ephrin type-B receptor 1 (Homo sapiens) (UniProt P54762); assay: Binding affinity to wild-type human partial length EPHB1 (P589 to T911 residues) expressed in bacterial expression system assessed as residual binding level at 1 uM by Kinomescan method relative to control
[19] = target: Tyrosine-protein kinase BTK (Homo sapiens) (UniProt Q06187); assay: Binding affinity to wild-type human full length BTK (M1 to S659 residues) expressed in mammalian expression system assessed as residual binding level at 1 uM by Kinomescan method relative to control
[20] = system: Receptor-type tyrosine-protein kinase FLT3 (Homo sapiens), P36888 [D835Y]; assay: Binding affinity to human partial length FLT3 D835Y mutant (Q580 to Y969 residues) expressed in bacterial expression system assessed as residual binding level at 1 uM by Kinomescan method relative to control; outline: as §1
[21] = target: Cyclin-dependent kinase-like 3 (Homo sapiens) (UniProt Q8IVW4); assay: Binding affinity to wild-type human partial length CDKL3 (M1 to D327 residues) expressed in bacterial expression system assessed as residual binding level at 1 uM by Kinomescan method relative to control
[22] = target: Serine/threonine-protein kinase D2 (Homo sapiens) (UniProt Q9BZL6); assay: Binding affinity to wild-type human partial length PRKD2 (A519 to E838 residues) expressed in bacterial expression system assessed as residual binding level at 1 uM by Kinomescan method relative to control
[23] = target: Serine/threonine-protein kinase 32B (Homo sapiens) (UniProt Q9NY57); assay: Binding affinity to wild-type human full length YANK2 (M1 to S414 residues) expressed in bacterial expression system assessed as residual binding level at 1 uM by Kinomescan method relative to control
[24] = target: Ephrin type-A receptor 5 (Homo sapiens) (UniProt P54756); assay: Binding affinity to wild-type human partial length EPHA5 (T627 to V930 residues) expressed in bacterial expression system assessed as residual binding level at 1 uM by Kinomescan method relative to control

Phosphatidylinositol 3-kinase C2 domain-containing subunit gamma (Homo sapiens), sequence (O75747 whole entry, the tested form may be a part): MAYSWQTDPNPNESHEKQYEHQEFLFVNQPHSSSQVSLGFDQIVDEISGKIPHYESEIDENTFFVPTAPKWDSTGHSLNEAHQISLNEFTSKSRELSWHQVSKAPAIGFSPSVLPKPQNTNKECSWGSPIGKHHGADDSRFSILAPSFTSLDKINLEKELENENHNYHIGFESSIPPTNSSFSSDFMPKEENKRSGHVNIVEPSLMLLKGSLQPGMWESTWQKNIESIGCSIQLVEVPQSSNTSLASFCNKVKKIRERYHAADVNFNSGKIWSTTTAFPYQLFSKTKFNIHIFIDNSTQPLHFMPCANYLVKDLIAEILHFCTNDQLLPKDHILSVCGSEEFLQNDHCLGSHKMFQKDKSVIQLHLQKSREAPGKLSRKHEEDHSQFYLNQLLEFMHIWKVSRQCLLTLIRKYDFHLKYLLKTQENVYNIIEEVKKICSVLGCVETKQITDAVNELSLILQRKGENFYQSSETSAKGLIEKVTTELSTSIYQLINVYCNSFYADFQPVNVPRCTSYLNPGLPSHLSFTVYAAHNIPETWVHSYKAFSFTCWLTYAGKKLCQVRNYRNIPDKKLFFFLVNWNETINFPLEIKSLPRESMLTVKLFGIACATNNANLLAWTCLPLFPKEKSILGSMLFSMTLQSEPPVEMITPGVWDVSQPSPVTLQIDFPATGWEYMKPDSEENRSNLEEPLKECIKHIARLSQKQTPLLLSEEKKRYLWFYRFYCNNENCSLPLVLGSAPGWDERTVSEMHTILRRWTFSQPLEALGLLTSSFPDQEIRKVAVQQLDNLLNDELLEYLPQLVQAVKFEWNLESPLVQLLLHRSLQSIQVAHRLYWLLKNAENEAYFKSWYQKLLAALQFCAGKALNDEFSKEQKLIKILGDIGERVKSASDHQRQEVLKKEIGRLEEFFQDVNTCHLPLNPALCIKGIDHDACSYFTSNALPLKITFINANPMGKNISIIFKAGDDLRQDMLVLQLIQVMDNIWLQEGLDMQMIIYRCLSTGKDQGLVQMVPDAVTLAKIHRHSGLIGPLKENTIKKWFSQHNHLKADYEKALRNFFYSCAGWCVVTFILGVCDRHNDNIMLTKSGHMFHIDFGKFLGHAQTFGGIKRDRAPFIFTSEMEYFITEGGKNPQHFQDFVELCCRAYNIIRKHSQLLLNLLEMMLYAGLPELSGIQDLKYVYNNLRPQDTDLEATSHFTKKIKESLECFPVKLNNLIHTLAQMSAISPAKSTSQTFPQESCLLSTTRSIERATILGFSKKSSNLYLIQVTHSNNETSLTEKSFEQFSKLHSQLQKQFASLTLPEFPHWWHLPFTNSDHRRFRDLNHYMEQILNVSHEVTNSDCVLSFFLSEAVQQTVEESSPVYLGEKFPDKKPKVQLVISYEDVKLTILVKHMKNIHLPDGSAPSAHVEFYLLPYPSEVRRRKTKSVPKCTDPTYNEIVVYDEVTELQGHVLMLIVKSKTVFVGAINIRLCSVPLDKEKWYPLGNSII
Serine/threonine-protein kinase TNNI3K (Homo sapiens), sequence (Q59H18 whole entry, the tested form may be a part): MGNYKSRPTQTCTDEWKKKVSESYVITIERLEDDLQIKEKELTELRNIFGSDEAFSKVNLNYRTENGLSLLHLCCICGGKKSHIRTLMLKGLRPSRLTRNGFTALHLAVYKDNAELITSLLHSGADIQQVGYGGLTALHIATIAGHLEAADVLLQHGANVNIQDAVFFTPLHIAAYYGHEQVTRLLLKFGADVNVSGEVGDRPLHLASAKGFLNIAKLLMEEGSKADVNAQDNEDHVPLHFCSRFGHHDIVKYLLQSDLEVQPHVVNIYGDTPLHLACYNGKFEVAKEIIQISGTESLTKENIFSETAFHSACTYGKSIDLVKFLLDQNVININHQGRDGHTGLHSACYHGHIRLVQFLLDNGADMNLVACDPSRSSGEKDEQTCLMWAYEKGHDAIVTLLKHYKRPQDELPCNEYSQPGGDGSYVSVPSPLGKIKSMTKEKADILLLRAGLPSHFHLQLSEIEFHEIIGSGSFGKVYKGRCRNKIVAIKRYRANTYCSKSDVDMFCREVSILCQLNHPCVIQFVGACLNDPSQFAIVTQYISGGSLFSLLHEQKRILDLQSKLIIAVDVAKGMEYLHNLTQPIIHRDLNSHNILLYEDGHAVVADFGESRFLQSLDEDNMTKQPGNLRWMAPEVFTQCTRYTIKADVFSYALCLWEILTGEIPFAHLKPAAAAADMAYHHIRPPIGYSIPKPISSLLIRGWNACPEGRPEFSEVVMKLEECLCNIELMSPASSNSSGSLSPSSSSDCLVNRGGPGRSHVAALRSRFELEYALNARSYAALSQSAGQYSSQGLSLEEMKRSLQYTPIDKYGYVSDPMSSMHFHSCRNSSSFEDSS
Serine/threonine-protein kinase 32B (Homo sapiens), sequence (Q9NY57 whole entry, the tested form may be a part): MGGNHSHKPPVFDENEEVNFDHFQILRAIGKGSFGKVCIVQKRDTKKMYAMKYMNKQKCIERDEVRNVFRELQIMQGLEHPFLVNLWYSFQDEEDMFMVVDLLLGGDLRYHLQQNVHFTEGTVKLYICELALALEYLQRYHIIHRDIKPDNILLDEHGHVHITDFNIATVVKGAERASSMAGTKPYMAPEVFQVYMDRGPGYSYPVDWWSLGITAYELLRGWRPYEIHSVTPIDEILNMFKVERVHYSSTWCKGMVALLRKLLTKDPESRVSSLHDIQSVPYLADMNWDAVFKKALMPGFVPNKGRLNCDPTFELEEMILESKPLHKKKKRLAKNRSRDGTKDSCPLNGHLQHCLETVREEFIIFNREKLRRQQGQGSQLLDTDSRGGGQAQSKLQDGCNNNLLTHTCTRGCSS
Ribosomal protein S6 kinase alpha-3 (Homo sapiens), sequence (P51812 whole entry, the tested form may be a part): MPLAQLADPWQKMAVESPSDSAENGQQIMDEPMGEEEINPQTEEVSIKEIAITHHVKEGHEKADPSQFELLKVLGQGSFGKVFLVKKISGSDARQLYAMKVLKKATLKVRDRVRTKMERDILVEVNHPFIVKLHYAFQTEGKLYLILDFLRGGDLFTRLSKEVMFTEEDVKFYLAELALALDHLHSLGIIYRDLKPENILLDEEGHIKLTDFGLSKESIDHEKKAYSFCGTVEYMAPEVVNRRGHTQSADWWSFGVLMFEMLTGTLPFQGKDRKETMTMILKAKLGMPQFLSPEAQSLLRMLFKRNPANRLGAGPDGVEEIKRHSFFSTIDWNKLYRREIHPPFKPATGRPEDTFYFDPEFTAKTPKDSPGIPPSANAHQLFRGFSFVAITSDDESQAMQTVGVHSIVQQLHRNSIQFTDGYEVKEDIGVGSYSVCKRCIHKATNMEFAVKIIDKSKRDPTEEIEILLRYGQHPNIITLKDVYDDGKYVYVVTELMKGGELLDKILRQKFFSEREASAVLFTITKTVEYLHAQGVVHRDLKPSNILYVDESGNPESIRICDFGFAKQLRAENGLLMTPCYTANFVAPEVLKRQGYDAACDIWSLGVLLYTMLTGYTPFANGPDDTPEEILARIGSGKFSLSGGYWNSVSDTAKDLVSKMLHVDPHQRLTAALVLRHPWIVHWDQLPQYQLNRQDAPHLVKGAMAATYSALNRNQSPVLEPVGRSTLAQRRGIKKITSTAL
Cyclin-dependent kinase 14 (Homo sapiens), sequence (O94921 whole entry, the tested form may be a part, canonical isoform): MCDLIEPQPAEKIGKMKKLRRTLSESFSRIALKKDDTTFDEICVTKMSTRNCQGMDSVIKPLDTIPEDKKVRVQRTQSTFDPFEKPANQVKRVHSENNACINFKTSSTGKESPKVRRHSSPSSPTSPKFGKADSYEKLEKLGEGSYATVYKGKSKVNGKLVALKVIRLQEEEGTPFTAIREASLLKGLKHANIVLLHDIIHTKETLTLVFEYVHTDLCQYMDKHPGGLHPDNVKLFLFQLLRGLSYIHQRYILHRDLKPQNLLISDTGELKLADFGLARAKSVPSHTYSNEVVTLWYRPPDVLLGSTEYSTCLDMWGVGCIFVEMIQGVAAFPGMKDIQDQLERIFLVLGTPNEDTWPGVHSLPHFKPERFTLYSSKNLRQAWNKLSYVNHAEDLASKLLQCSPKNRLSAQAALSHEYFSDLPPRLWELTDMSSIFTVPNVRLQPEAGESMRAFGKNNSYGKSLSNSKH
Serine/threonine-protein kinase D2 (Homo sapiens), sequence (Q9BZL6 whole entry, the tested form may be a part): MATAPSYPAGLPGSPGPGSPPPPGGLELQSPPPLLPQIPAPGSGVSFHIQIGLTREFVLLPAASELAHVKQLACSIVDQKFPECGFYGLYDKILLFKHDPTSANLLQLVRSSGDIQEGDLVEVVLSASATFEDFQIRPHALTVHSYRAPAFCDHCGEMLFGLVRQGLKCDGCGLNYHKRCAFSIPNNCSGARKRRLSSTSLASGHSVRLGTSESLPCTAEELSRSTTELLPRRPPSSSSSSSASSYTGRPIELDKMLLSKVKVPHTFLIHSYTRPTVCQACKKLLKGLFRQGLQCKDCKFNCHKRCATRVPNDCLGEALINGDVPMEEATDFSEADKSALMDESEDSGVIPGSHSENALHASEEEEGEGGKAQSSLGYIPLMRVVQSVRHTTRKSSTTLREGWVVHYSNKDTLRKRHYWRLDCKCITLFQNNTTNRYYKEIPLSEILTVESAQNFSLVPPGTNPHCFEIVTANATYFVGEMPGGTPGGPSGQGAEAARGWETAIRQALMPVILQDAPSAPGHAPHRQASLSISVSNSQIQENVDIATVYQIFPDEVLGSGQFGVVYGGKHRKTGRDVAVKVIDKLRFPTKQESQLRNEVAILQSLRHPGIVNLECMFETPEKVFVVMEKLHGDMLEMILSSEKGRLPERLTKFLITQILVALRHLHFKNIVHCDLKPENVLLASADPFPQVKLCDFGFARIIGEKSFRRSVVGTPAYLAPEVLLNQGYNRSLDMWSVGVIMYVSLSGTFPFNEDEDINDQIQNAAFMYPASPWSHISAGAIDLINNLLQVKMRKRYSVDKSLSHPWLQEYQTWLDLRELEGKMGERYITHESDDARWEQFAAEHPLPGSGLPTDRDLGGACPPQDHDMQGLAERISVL

Compound: C=CC(=O)Nc1cc(Nc2ncc(Cl)c(Nc3ccccc3S(=O)(=O)C(C)C)n2)c(OC)cc1N(C)CCN(C)C
- Activity [1]: 2%
- Activity [2]: 100%
- Activity [3]: 30%
- Activity [4]: 100%
- Activity [5]: 5.9%
- Activity [6]: 68%
- Activity [7]: 83%
- Activity [8]: 75%
- Activity [9]: 86%
- Activity [10]: 4.2%
- Activity [11]: 39%
- Activity [12]: 69%
- Activity [13]: 72%
- Activity [14]: 0%
- Activity [15]: 49%
- Activity [16]: 15%
- Activity [17]: 75%
- Activity [18]: 38%
- Activity [19]: 0%
- Activity [20]: 3.6%
- Activity [21]: 66%
- Activity [22]: 3.1%
- Activity [23]: 2.4%
- Activity [24]: 88%
